Each structure is given as a SMILES string.

Test [1] deals with Tyrosine-protein kinase ABL1 (Homo sapiens), P00519 [Y253F]. The experiment in a line: Binding affinity to human phosphorylated ABL1 Y253F mutant (S229 to K512 residues) expressed in mammalian expression system assessed as residual binding level at 1 uM by Kinomescan method relative to control. The essentials: (§1)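 Active-site-directed KinomeScan competition binding panel covering 468 kinases, compound tested at 1 μM. Each readout is the kinase signal remaining with compound, expressed as a percentage of the DMSO control. […]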

The target of test [2] is Aurora kinase A (Homo sapiens) (UniProt O14965). The experiment in a line: Binding affinity to wild-type human partial length AURKA (E122 to K401 residues) expressed in mammalian expression system assessed as residual binding level at 1 uM by Kinomescan method relative to control.
Test [3] addresses Aurora kinase B (Homo sapiens) (UniProt Q96GD4). The experiment in a line: Binding affinity to wild-type human partial length AURKB (D25 to A303 residues) expressed in mammalian expression system assessed as residual binding level at 1 uM by Kinomescan method relative to control. The essentials:
(§2)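 KinomeScan, an active site-directed competition binding panel of 468 kinases. The test compound was at 1 μM. The readout is remaining kinase binding as a percentage of the DMSO control. Scores above 35% were treated as weak binding and not listed.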

Test [4] addresses Bone morphogenetic protein receptor type-1A (Homo sapiens) (UniProt P36894). The experiment in a line: Binding affinity to wild-type human partial length BMPR1A (Q214 to I532 residues) expressed in bacterial expression system assessed as residual binding level at 1 uM by Kinomescan method relative to control.
Test [5] concerns the target Dual specificity protein kinase CLK1 (Homo sapiens) (UniProt P49759). The experiment in a line: Binding affinity to wild-type human full length CLK1 (M1 to I484 residues) expressed in bacterial expression system assessed as residual binding level at 1 uM by Kinomescan method relative to control. In a few lines:
as §1

The target in test [6] is Eukaryotic translation initiation factor 2-alpha kinase 1 (Homo sapiens) (UniProt Q9BQI3). The experiment in a line: Binding affinity to wild-type human partial length EIF2AK1 (Q147 to E603 residues) expressed in mammalian expression system assessed as residual binding level at 1 uM by Kinomescan method relative to control.
Eukaryotic translation initiation factor 2-alpha kinase 1 (Homo sapiens), sequence (Q9BQI3 whole entry, the tested form may be a part): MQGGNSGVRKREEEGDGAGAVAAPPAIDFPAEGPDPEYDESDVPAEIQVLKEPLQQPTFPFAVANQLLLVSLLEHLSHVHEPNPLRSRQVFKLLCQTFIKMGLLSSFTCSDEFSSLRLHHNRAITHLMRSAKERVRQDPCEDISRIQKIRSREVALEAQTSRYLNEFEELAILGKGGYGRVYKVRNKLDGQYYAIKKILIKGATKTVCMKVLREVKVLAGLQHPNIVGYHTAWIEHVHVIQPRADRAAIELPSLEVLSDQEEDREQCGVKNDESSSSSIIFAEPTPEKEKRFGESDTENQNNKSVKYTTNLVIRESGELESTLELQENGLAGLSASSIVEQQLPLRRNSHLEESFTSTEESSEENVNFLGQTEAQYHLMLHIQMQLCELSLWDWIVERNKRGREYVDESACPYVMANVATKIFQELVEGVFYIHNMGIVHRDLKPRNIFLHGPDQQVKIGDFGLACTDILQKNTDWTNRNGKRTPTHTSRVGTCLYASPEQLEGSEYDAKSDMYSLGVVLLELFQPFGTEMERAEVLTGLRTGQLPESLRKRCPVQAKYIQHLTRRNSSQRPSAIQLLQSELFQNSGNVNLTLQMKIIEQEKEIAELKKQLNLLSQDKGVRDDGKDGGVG
The subject of test [7] is Fibroblast growth factor receptor 3 (Homo sapiens), P22607 [G697C]. The experiment in a line: Binding affinity to human partial length FGFR3 G697C mutant (R442 to S771 residues) expressed in bacterial expression system assessed as residual binding level at 1 uM by Kinomescan method relative to control. In a few lines:
(§3)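 KinomeScan active site-directed competition binding panel (468 kinases), compound tested at 1 μM. Result expressed as remaining kinase signal versus DMSO control (percent of control).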

Test [8] has as its target Receptor-type tyrosine-protein kinase FLT3 (Homo sapiens) (UniProt P36888). The experiment in a line: Binding affinity to wild-type human partial length FLT3 (V592 to Y969 residues) expressed in bacterial expression system assessed as residual binding level at 1 uM by Kinomescan method relative to control.
For test [9], the target named is Tyrosine-protein kinase JAK1 (Homo sapiens) (UniProt P23458). The experiment in a line: Binding affinity to wild-type human partial length JAK1 JH1 catalytic domain (V856 to K1154 residues) expressed in bacterial expression system assessed as residual binding level at 1 uM by Kinomescan method relative to control.
Test [10] deals with Mast/stem cell growth factor receptor Kit (Homo sapiens), P10721 [UNDEFINED MUTATION]. The experiment in a line: Binding affinity to human partial length KIT V559D/V654 double mutant (Y545 to D952 residues) expressed in bacterial expression system assessed as residual binding level at 1 uM by Kinomescan method relative to control. The essentials:
as §3

For test [11], the target named is LIM domain kinase 1 (Homo sapiens) (UniProt P53667). The experiment in a line: Binding affinity to wild-type human full length LIMK1 (M1 to D647 residues) expressed in bacterial expression system assessed as residual binding level at 1 uM by Kinomescan method relative to control. In a few lines:
as §1

In test [12] the target is Serine/threonine-protein kinase 26 (Homo sapiens) (UniProt Q9P289). The experiment in a line: Binding affinity to wild-type human full length MST4 (M1 to P416 residues) expressed in mammalian expression system assessed as residual binding level at 1 uM by Kinomescan method relative to control. In a few lines:
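Active-site-directed competition binding panel (KinomeScan) covering 468 kinases. Test agent was screened at 1 μM. The read-out is the remaining kinase signal expressed relative to a DMSO control. Scores above 35%, taken as weak binding, were not reported.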

Test [13] deals with Serine/threonine-protein kinase mTOR (Homo sapiens) (UniProt P42345). The experiment in a line: Binding affinity to wild-type human partial length MTOR (L1382 to W2549 residues) expressed in mammalian expression system assessed as residual binding level at 1 uM by Kinomescan method relative to control. The essentials:
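Active-site-directed competition binding panel of 468 kinases (KinomeScan), compound at 1 μM. The read-out is kinase remaining bound, given as a percentage of the DMSO control. […]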

Test [14] concerns the target Serine/threonine-protein kinase Nek2 (Homo sapiens) (UniProt P51955). The experiment in a line: Binding affinity to wild-type human partial length NEK2 (M1 to K309 residues) expressed in bacterial expression system assessed as residual binding level at 1 uM by Kinomescan method relative to control.
For test [15], the target named is Mitogen-activated protein kinase kinase kinase 14 (Homo sapiens) (UniProt Q99558). The experiment in a line: Binding affinity to wild-type human partial length NIK (L318 to P947 residues) expressed in mammalian expression system assessed as residual binding level at 1 uM by Kinomescan method relative to control.
Test [16] deals with Serine/threonine-protein kinase pim-3 (Homo sapiens) (UniProt Q86V86). The experiment in a line: Binding affinity to wild-type human partial length PIM3 (G16 to A317 residues) expressed in bacterial expression system assessed as residual binding level at 1 uM by Kinomescan method relative to control.
Test [17] deals with Proto-oncogene tyrosine-protein kinase receptor Ret (Homo sapiens), P07949 [M918T]. The experiment in a line: Binding affinity to human partial length RET M918T mutant (E713 to D1014 residues) expressed in bacterial expression system assessed as residual binding level at 1 uM by Kinomescan method relative to control. In a few lines:
as §3

Test [18] concerns the target Proto-oncogene tyrosine-protein kinase ROS (Homo sapiens) (UniProt P08922). The experiment in a line: Binding affinity to wild-type human partial length ROS1 (A1921 to N2240 residues) expressed in bacterial expression system assessed as residual binding level at 1 uM by Kinomescan method relative to control.
Test [19] deals with Ribosomal protein S6 kinase alpha-6 (Homo sapiens) (UniProt Q9UK32). The experiment in a line: Binding affinity to wild-type human partial length C-terminal RSK4 kinase domain 2 (I401 to Y711 residues) expressed in bacterial expression system assessed as residual binding level at 1 uM by Kinomescan method relative to control. In a few lines: as §2
Test [20] addresses Serine/threonine-protein kinase 33 (Homo sapiens) (UniProt Q9BYT3). The experiment in a line: Binding affinity to wild-type human full length STK33 (M1 to L514 residues) expressed in bacterial expression system assessed as residual binding level at 1 uM by Kinomescan method relative to control.
Test [21] deals with BDNF/NT-3 growth factors receptor (Homo sapiens) (UniProt Q16620). The experiment in a line: Binding affinity to wild-type human partial length TRKB (Q547 to G838 residues) expressed in mammalian expression system assessed as residual binding level at 1 uM by Kinomescan method relative to control.

Fibroblast growth factor receptor 3 (Homo sapiens), P22607 [G697C], sequence (P22607 whole entry G697C, the tested form may be a part): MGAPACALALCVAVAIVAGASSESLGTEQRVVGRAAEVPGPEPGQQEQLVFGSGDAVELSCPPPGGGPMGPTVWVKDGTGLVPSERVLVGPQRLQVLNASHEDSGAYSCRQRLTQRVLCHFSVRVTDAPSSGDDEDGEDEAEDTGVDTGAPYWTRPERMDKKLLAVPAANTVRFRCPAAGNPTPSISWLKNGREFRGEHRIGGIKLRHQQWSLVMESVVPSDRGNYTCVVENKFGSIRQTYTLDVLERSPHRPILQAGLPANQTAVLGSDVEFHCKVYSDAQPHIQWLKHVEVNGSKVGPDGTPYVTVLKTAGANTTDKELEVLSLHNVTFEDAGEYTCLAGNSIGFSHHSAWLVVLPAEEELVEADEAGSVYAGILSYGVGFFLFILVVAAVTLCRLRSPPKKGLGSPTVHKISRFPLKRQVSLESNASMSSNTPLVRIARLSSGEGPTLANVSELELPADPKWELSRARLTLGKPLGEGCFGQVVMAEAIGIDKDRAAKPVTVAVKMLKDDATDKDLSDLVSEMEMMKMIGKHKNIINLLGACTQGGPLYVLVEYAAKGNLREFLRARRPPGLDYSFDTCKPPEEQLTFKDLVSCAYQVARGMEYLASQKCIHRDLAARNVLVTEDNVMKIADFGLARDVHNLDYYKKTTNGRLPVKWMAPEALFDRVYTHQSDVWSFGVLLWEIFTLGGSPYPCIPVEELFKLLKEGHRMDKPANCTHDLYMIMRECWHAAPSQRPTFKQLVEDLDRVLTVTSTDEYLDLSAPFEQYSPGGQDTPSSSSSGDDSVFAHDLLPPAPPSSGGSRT
Receptor-type tyrosine-protein kinase FLT3 (Homo sapiens), sequence (P36888 whole entry, the tested form may be a part): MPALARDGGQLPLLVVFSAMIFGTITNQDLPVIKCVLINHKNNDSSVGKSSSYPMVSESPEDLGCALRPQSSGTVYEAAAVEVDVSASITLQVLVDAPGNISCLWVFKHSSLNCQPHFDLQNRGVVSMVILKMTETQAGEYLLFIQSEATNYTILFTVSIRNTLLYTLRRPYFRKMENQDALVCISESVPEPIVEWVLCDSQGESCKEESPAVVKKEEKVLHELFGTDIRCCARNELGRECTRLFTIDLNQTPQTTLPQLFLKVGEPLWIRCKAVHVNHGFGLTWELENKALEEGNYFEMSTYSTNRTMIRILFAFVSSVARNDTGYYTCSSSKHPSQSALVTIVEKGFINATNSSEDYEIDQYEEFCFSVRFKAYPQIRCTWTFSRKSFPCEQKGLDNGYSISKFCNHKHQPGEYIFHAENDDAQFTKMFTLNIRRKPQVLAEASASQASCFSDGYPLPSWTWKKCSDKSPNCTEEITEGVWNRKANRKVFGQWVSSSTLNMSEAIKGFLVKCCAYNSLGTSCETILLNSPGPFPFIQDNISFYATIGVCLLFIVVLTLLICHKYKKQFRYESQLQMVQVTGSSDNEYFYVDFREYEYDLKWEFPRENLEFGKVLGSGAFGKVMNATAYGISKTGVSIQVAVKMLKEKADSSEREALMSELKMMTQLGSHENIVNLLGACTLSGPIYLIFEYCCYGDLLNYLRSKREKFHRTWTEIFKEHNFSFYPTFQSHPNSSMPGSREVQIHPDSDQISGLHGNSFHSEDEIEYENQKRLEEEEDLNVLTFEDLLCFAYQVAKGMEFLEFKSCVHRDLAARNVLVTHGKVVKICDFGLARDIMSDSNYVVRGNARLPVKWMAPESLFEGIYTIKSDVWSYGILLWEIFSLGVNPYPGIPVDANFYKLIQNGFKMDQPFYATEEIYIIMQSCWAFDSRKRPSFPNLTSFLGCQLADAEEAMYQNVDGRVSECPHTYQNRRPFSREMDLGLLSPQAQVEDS
Bone morphogenetic protein receptor type-1A (Homo sapiens), sequence (P36894 whole entry, the tested form may be a part): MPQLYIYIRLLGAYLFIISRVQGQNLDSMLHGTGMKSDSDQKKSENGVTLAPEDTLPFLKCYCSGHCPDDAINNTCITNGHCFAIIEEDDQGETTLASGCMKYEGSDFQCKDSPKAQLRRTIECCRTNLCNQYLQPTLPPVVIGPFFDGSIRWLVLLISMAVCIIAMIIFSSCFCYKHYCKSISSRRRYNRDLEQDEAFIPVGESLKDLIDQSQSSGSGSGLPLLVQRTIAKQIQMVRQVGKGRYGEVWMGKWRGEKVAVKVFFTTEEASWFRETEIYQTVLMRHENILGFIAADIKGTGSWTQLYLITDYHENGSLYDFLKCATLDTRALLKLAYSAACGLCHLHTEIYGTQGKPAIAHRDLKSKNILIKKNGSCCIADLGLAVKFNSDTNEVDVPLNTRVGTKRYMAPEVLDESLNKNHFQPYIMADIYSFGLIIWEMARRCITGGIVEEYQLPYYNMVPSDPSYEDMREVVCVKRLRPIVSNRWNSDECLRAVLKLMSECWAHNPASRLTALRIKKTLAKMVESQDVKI
Serine/threonine-protein kinase 33 (Homo sapiens), sequence (Q9BYT3 whole entry, looked up, the tested form may be a part): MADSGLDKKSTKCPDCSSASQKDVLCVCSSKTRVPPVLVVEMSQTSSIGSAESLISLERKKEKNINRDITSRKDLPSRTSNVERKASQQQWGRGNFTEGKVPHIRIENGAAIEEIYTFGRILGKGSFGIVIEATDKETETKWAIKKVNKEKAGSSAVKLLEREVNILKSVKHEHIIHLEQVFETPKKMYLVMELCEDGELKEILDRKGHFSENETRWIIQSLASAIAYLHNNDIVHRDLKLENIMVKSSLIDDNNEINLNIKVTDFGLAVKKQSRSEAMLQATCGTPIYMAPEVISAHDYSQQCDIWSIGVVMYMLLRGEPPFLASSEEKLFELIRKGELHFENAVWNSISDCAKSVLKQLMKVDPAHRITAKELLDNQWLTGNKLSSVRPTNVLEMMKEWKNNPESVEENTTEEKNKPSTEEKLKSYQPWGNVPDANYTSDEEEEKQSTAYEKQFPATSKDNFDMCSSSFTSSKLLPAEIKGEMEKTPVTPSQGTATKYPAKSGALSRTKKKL
Proto-oncogene tyrosine-protein kinase receptor Ret (Homo sapiens), P07949 [M918T], sequence (P07949 whole entry M918T, the tested form may be a part): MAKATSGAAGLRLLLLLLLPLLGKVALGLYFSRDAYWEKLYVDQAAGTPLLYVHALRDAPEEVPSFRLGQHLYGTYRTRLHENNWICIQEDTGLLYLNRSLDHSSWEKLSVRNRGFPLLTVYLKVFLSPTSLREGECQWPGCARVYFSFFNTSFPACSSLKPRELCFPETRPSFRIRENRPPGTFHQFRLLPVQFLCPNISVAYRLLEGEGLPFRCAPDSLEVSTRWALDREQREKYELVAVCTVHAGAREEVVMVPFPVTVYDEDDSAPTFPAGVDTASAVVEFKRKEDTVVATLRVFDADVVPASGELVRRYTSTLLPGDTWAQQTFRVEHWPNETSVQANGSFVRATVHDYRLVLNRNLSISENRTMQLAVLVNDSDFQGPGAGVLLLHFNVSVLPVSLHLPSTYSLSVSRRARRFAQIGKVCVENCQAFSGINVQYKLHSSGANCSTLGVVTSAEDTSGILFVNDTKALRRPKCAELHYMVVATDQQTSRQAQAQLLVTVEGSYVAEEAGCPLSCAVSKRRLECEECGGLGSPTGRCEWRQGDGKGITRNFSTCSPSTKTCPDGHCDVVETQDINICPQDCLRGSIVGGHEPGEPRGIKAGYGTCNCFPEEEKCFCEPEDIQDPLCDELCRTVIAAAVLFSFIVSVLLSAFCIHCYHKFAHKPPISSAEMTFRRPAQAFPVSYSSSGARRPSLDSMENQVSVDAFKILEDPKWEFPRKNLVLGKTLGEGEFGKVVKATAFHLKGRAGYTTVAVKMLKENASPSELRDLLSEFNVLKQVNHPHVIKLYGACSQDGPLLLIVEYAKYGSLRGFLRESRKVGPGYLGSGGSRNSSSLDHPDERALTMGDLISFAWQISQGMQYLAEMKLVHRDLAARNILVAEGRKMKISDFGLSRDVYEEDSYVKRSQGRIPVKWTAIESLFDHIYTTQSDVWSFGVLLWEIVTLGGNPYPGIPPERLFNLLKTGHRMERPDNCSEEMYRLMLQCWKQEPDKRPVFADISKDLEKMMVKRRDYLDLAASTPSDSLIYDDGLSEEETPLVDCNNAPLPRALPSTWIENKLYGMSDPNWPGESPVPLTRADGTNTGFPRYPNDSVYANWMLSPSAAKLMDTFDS
Serine/threonine-protein kinase 26 (Homo sapiens), sequence (Q9P289 2-416 limits assumed): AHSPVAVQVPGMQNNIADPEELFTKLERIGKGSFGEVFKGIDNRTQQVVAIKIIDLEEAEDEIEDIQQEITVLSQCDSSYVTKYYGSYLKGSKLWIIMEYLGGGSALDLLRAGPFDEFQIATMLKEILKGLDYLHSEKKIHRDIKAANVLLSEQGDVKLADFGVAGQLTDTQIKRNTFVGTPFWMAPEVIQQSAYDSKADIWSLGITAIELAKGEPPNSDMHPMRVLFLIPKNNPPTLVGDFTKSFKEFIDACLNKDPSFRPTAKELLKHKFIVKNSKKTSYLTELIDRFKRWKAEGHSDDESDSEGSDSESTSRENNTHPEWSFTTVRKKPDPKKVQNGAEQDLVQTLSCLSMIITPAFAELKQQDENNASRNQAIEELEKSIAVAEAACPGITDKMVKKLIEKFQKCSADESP

As for `C=CC(=O)Nc1ccccc1Nc1nc(Nc2ccc(N3CCN(C)CC3)cc2)ncc1C(=O)Nc1c(C)cccc1Cl`, the Activity is 0.1% in test [1]; 100% in test [2]; 79% in test [3]; 100% in [4]; 100% in test [5]; 100% in test [6]. The Activity in test [7] was determined as 100%; in test [8], 99%; in test [9], 100%; in test [10] it was 100%; in [11], 100%; in test [12], 85%. The Activity is 98% in [13]; 100% in test [14]; 100% in [15]; 100% in test [16]; 87% in test [17]; 100% in [18]. Also, the Activity stood at 96% in test [19], 100% in test [20] and 100% in test [21].

(Values after ChEMBL document CHEMBL4354843, “Structure-Based Design of a Potent and Selective Covalent Inhibitor for SRC Kinase That Targets a P-Loop Cysteine” (J Med Chem, 2020).)
